Reference: ChEMBL document CHEMBL1145951, “Phenethyl amides as novel noncovalent inhibitors of hepatitis C virus NS3/4A protease: discovery, initial SAR, and molecular modeling” (J Med Chem, 2003)
Starred links: 1 amine or outer side, 2 acyl side, 3 side chain; linkers in the order of their positions; H or OH if unused. Non-standard residues stand in square brackets, D forms with d. Residues, ends and D or L forms follow the SMILES beside them. ξ: configuration not given here. *: point of attachment. Dip = N[C@H](C(=O)O)C(c1ccccc1)c1ccccc1; X4 = O=C(C(=O)[*:2])[C@H](CC(F)F)N[*:1]; X1 = O=C(NOCc1ccccc1)[C@H](CC(F)F)N*; Abu(4,4-F2) = N[C@@H](CC(F)F)C(=O)O; N(Me)CH2CH2Ph = CN(CCc1ccccc1)*; Cha = N[C@@H](CC1CCCCC1)C(=O)O; NH(CH2)3Ph = c1ccc(CCCN*)cc1; NHPhenethyl = c1ccc(CCN*)cc1; X6 = c1ccc2c(c1)CC(N*)C2; ξE = NC(CCC(=O)O)C(=O)O; Cbz = O=C(OCc1ccccc1)*; Boc = CC(C)(C)OC(=O)*; NHBn = c1ccc(CN*)cc1; X2 = Clc1ccccc1CCN*; X5 = C1CCC(CCN*)CC1

Experiments:
[1] = molecular target: T1, NS3 (Hepatitis C virus, UniProt A3EZJ3, K136M); experiment: Binding affinity NS3 protease K136M; parameters: species or system Hepacivirus hominis
[2] = molecular target: T2, NS3 (Hepatitis C virus, UniProt A3EZJ3, K136R); experiment: Binding affinity for NS3 protease K136R; parameters: species or system Hepacivirus hominis
[3] = molecular target: T3, NS3 (Hepatitis C virus, UniProt A3EZJ3); experiment: Binding affinity for wild type NS3 protease; parameters: species or system Hepacivirus hominis
Method in brief: (§1)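 Protease domain of HCV NS3 with NS4A cofactor peptide. Ki found from steady-state kinetics as reversible competitive inhibition. A second Ki was calculated from pre-steady-state displacement of an active-site fluorescent probe, using k_off/k_on.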

[4] = molecular target: Hepatitis C virus serine protease, NS3/NS4A (Hepatitis C virus, UniProt A3EZI9+D2K2A8); experiment: (§2) Inhibitory activity against Hepatitis C NS3/NS4A protease; type: protein-complex assay, Hepacivirus hominis
Method in brief: (§3)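 Enzyme was the HCV NS3 protease domain with an NS4A cofactor peptide. IC50 values are means of two independent experiments, or of three to four for some series.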

[5] = molecular target: T4, Neutrophil elastase (Homo sapiens, UniProt P08246); experiment: Binding affinity for enzyme human leukocyte HLE
T4 sequence (P08246 whole entry): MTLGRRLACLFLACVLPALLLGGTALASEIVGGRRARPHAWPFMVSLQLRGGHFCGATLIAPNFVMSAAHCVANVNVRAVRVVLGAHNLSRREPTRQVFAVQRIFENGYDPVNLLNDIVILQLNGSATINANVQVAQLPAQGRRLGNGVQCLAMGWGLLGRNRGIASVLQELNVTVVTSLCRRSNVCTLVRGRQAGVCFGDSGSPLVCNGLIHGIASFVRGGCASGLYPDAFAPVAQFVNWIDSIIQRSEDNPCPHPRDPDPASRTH

[6] = molecular target: T1, NS3; experiment: Binding affinity for enzyme K136M; parameters: species or system Hepacivirus hominis
[7] = molecular target: T2, NS3; experiment: Binding affinity for enzyme K136R; parameters: species or system Hepacivirus hominis
[8] = molecular target: T3, NS3; experiment: Binding affinity for enzyme NS3 protease wild-type; parameters: species or system Hepacivirus hominis; method in brief: as §1
[9] = molecular target: Hepatitis C virus serine protease, NS3/NS4A (Hepatitis C virus, UniProt D2K2A8+A3EZI9); experiment: as §2; type: protein-complex assay, Hepacivirus hominis; method in brief: as §3

Compound	IC50 [4] [nM]	also measured
CC(C)COC(=O)NC(C(=O)N[C@@H](CC(C)C)C(=O)NC(CC(F)F)C(=O)NCCc1ccc(C(=O)O)cc1Cl)C(C)C (stereo partly specified)		Ki [1]: 4000 nM; Ki [2]: 2300 nM; Ki [3]: 2100 nM
CC(C)COC(=O)NC(CCC(=O)O)C(=O)N[C@@H](CC(C)C)C(=O)NC(CS)C(=O)NCCc1ccccc1C(=O)O (stereo partly specified)	> 100000	
CC(C)COC(=O)NC(CCC(=O)O)C(=O)N[C@@H](CC(C)C)C(=O)NC(CC(F)F)C(=O)NCCc1ccc(C(=O)O)cc1Cl (stereo partly specified)		Ki [5]: > 100000 nM; Ki [6]: 1300 nM; Ki [7]: 900 nM; Ki [8]: 600 nM
CC(C)C[C@H](NC(=O)[C@@H](NC(=O)OCc1ccccc1)C(C)C)C(=O)N[C@@H](CS)C(=O)NCCc1ccccc1 (Cbz-Val-Leu-Cys-NHPhenethyl)	> 400000	
CC(C)C[C@H](NC(=O)[C@@H](NC(=O)OC(C)(C)C)C(C)C)C(=O)N[C@@H](CC(F)F)C(=O)C(=O)O		IC50 [9]: 460 nM
COC(=O)c1cccc(CCNC(=O)C(CS)NC(=O)[C@H](CC(C)C)NC(=O)C(CCC(=O)O)NC(=O)OCC(C)C)c1 (stereo partly specified)	25000	
CC(C)C[C@H](NC(=O)C(CCC(=O)O)NC(=O)OC(C)(C)C)C(=O)NC(CC(F)F)C(=O)NCCc1ccccc1Cl (stereo partly specified)		Ki [5]: > 100000 nM; Ki [6]: 13500 nM; Ki [7]: 8300 nM; Ki [8]: 7300 nM
CC(=O)N[C@@H](CC(=O)O)C(=O)N[C@@H](CCC(=O)O)C(=O)N[C@H](C(=O)N[C@@H](CCC(=O)O)C(=O)N[C@@H](CC1CCCCC1)C(=O)N[C@@H](CS)C(=O)N(C)CCc1ccccc1)C(c1ccccc1)c1ccccc1 (Ac-DE[Dip]E[Cha]C-{N(Me)CH2CH2Ph})	70000	
CC(C)COC(=O)NC(CCC(=O)O)C(=O)N[C@@H](CC(C)C)C(=O)NC(CS)C(=O)NCCc1ccccc1 (stereo partly specified)	19000	
CC(C)C[C@H](NC(=O)[C@H](CCC(=O)O)NC(=O)OC(C)(C)C)C(=O)N[C@@H](CS)C(=O)O (Boc-Glu-Leu-Cys-OH)	> 200000	
CC(C)C[C@H](NC(=O)C(CCC(=O)O)NC(=O)OC(C)(C)C)C(=O)N[C@@H](CS)C(=O)NCCc1ccccc1 (stereo partly drawn) (Boc-[ξE]-Leu-Cys-NHPhenethyl)	27000	
COC(=O)c1ccccc1CCNC(=O)C(CS)NC(=O)[C@H](CC(C)C)NC(=O)C(CCC(=O)O)NC(=O)OCC(C)C (stereo partly specified)	54000	
CC(C)C[C@H](NC(=O)C(CCC(=O)O)NC(=O)OC(C)(C)C)C(=O)N[C@@H](CS)C(=O)NCc1ccccc1 (stereo partly drawn) (Boc-[ξE]-Leu-Cys-NHBn)	> 200000	

Continued, in another order:

IC50 [4] [nM]	Compound	also measured
40	CC(=O)N[C@@H](CC(=O)O)C(=O)N[C@@H](CCC(=O)O)C(=O)N[C@H](C(=O)N[C@@H](CCC(=O)O)C(=O)N[C@@H](CC1CCCCC1)C(=O)N[C@@H](CC(F)F)C(=O)NOCc1ccccc1)C(c1ccccc1)c1ccccc1 (Ac-DE[Dip]E[Cha]-X1)	
17000	COC(=O)c1ccc(CCNC(=O)C(CS)NC(=O)[C@H](CC(C)C)NC(=O)C(CCC(=O)O)NC(=O)OCC(C)C)cc1 (stereo partly specified)	
9200	CC(C)COC(=O)NC(CCC(=O)O)C(=O)N[C@@H](CC(C)C)C(=O)NC(CS)C(=O)NCCc1cccc(C(=O)O)c1 (stereo partly specified)	
40	CC(=O)N[C@@H](CC(=O)O)C(=O)N[C@@H](CCC(=O)O)C(=O)N[C@H](C(=O)N[C@@H](CCC(=O)O)C(=O)N[C@@H](CC1CCCCC1)C(=O)N[C@@H](CC(F)F)C(=O)O)C(c1ccccc1)c1ccccc1 (Ac-DE[Dip]E[Cha][Abu(4,4-F2)]-OH)	
2	CC(=O)N[C@@H](CC(=O)O)C(=O)N[C@@H](CCC(=O)O)C(=O)N[C@H](C(=O)N[C@@H](CCC(=O)O)C(=O)N[C@@H](CC1CCCCC1)C(=O)N[C@@H](CS)C(=O)NCCc1ccccc1Cl)C(c1ccccc1)c1ccccc1 (Ac-DE[Dip]E[Cha]C-X2)	
1540	CC(=O)N[C@@H](CC(=O)O)C(=O)N[C@@H](CCC(=O)O)C(=O)N[C@H](C(=O)N[C@@H](CCC(=O)O)C(=O)N[C@@H](CC1CCCCC1)C(=O)N[C@@H](CS)C(=O)NCCC1CCCCC1)C(c1ccccc1)c1ccccc1 (Ac-DE[Dip]E[Cha]C-X5)	
7	CC(=O)N[C@@H](CC(=O)O)C(=O)N[C@@H](CCC(=O)O)C(=O)N[C@H](C(=O)N[C@@H](CCC(=O)O)C(=O)N[C@@H](CC1CCCCC1)C(=O)N[C@@H](CS)C(=O)NCCc1ccccc1)C(c1ccccc1)c1ccccc1 (Ac-DE[Dip]E[Cha]C-NHPhenethyl)	
6500	CC(C)C[C@H](NC(=O)C(CCC(=O)O)NC(=O)OC(C)(C)C)C(=O)N[C@@H](CS)C(=O)NCCc1ccccc1Cl (stereo partly specified)	
2	CC(=O)N[C@@H](CC(=O)O)C(=O)N[C@@H](CCC(=O)O)C(=O)N[C@H](C(=O)N[C@@H](CCC(=O)O)C(=O)N[C@@H](CC1CCCCC1)C(=O)N[C@@H](CC(F)F)C(=O)C(=O)NCc1ccccc1)C(c1ccccc1)c1ccccc1 (Ac-DE[Dip]E[Cha][X4]-NHBn)	
3200	COC(=O)c1ccc(CCNC(=O)C(CS)NC(=O)[C@H](CC(C)C)NC(=O)C(CCC(=O)O)NC(=O)OCC(C)C)c(Cl)c1 (stereo partly specified)	
4	CC(=O)N[C@@H](CC(=O)O)C(=O)N[C@@H](CCC(=O)O)C(=O)N[C@H](C(=O)N[C@@H](CCC(=O)O)C(=O)N[C@@H](CC1CCCCC1)C(=O)N[C@@H](CC(F)F)C(=O)NCCc1ccccc1)C(c1ccccc1)c1ccccc1 (Ac-DE[Dip]E[Cha][Abu(4,4-F2)]-NHPhenethyl)	
210	CC(=O)N[C@@H](CC(=O)O)C(=O)N[C@@H](CCC(=O)O)C(=O)N[C@H](C(=O)N[C@@H](CCC(=O)O)C(=O)N[C@@H](CC1CCCCC1)C(=O)N[C@@H](CS)C(=O)NCCCc1ccccc1)C(c1ccccc1)c1ccccc1 (Ac-DE[Dip]E[Cha]C-{NH(CH2)3Ph})	
1700	CC(=O)N[C@@H](CC(=O)O)C(=O)N[C@@H](CCC(=O)O)C(=O)N[C@H](C(=O)N[C@@H](CCC(=O)O)C(=O)N[C@@H](CC1CCCCC1)C(=O)N[C@@H](CS)C(=O)NC1Cc2ccccc2C1)C(c1ccccc1)c1ccccc1 (Ac-DE[Dip]E[Cha]C-X6)	
250	CC(=O)N[C@@H](CC(=O)O)C(=O)N[C@@H](CCC(=O)O)C(=O)N[C@H](C(=O)N[C@@H](CCC(=O)O)C(=O)N[C@@H](CC1CCCCC1)C(=O)N[C@@H](CS)C(=O)NCc1ccccc1)C(c1ccccc1)c1ccccc1 (Ac-DE[Dip]E[Cha]C-NHBn)	
700	CC(C)COC(=O)NC(CCC(=O)O)C(=O)N[C@@H](CC(C)C)C(=O)NC(CS)C(=O)NCCc1ccc(C(=O)O)cc1Cl (stereo partly specified)	
